From ChEMBL document CHEMBL1148531, “The discovery of new 11beta-hydroxysteroid dehydrogenase type 1 inhibitors by common feature pharmacophore modeling and virtual screening” (J Med Chem, 2006)
Activity calls are given as the source filed them. The rule behind the calls is not given here.

What was measured:
[1] = biological target: T1, 11-beta-hydroxysteroid dehydrogenase 1 (Homo sapiens, UniProt P28845); experiment: Inhibition of human recombinant 11-beta-HSD1 expressed in HEK293 cells at 10 uM; format: cell-based; set-up: scale not given: the % may be the effect or the level left
Procedure, shortened: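 Lysates of HEK-293 cells expressing human 11β-HSD1; conversion of 200 nM tritiated cortisone with 500 µM NADPH, test compound at 10 µM; percent inhibition reported.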
Target sequence in this assay (P28845 whole entry, looked up): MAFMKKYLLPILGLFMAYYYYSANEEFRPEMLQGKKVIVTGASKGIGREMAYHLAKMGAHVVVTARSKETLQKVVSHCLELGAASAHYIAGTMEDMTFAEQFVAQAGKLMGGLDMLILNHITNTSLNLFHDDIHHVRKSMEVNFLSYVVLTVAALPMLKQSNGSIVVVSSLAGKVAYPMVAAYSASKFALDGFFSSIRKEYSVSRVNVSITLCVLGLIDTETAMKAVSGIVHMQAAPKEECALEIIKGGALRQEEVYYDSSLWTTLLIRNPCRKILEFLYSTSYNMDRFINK

HEK293 = experiment: Cytotoxicity against HEK293 cells upto 40 uM by MTT assay; format: functional, cell-based; settings: Homo sapiens
Procedure, shortened: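 HEK-293 cells on poly-D-lysine-coated wells exposed 4 h at 37 °C to 40 µM compound, then fresh medium with 0.5 mg/mL MTT; formazan dissolved in DMSO, absorbance A570 − A690. Controls: chloroform 1% v/v and NaOH 50 mM.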

[2] = biological target: T2, 17-beta-hydroxysteroid dehydrogenase type 1 (Homo sapiens, UniProt P14061); experiment: Inhibition of human recombinant 17betaHSD1 expressed in HEK293 cells; format: cell-based
T2 sequence (P14061 whole entry): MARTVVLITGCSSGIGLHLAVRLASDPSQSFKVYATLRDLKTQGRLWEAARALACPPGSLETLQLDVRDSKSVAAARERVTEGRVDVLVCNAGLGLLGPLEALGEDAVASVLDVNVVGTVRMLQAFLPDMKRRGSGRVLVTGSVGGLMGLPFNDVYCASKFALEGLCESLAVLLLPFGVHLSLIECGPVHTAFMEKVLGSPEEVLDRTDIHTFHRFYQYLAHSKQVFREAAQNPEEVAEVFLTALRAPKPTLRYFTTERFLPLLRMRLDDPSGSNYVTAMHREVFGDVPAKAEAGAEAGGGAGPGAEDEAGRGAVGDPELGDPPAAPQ
Procedure, shortened: (§1)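 Lysates of HEK-293 cells expressing human recombinant enzyme; inhibitor 50 nM–30 µM final, DMSO ≤0.1%. 11β-HSD1: 200 nM [1,2,6,7-3H]cortisone, 500 µM NADPH. 17β-HSD1: 200 nM radiolabeled estrone, 500 µM NADPH. 17β-HSD2: 200 nM radiolabeled estradiol, 500 µM NADP+. IC50 by nonlinear regression, first-order kinetics; mean ± SD, at least four experiments.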

[3] = biological target: T3, 17-beta-hydroxysteroid dehydrogenase type 2 (Homo sapiens, UniProt P37059); experiment: Inhibition of human recombinant 17-beta-HSD2 expressed in HEK293 cells; format: cell-based; procedure, shortened: as §1
T3 sequence (P37059 whole entry): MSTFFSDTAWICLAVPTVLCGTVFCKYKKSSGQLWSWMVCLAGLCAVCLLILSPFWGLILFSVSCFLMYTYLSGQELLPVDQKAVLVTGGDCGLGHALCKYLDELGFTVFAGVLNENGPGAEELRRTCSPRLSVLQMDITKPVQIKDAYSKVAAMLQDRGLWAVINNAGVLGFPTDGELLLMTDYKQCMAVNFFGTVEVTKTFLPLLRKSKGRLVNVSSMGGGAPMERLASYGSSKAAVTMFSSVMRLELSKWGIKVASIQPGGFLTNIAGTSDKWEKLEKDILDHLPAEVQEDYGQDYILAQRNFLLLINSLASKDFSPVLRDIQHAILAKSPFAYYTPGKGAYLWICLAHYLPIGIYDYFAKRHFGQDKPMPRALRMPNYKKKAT

[4] = biological target: T4, 11-beta-hydroxysteroid dehydrogenase type 2 (Homo sapiens, UniProt P80365); experiment: Inhibition of human recombinant 11betaHSD2 transfected in intact HEK293 cells; format: cell-based
T4 sequence (P80365 whole entry): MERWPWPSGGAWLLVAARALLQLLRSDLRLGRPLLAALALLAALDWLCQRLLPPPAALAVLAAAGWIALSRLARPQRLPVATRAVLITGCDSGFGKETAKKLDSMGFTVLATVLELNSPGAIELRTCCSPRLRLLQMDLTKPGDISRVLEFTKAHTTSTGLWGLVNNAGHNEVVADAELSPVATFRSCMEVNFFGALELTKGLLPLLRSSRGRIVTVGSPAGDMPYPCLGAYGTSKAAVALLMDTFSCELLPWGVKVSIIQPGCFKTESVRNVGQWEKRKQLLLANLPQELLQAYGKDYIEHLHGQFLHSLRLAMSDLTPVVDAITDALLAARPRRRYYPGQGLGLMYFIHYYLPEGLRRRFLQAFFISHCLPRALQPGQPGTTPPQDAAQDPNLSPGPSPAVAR

[5] = biological target: T1, 11-beta-hydroxysteroid dehydrogenase 1; experiment: Inhibition of human recombinant 11-beta-HSD1 transfected in intact HEK293 cells; format: cell-based
Procedure, shortened: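 HEK-293 cells cotransfected (calcium phosphate) with 11β-HSD1 and H6PDH plasmids, replated after 6 h at 30000 cells/well in steroid-free DMEM for 18 h. Inhibitor 50 nM–20 µM final with 200 nM radiolabeled cortisone, 90 min at 37 °C; stopped with excess unlabeled steroids in methanol, TLC, scintillation counting. Mean ± SD, at least four experiments.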
Target sequence in this assay (P28845 whole entry): as the sequence (P28845 whole entry, looked up) above

[6] = biological target: T5, 11-beta-hydroxysteroid dehydrogenase 1 (Mus musculus, UniProt P50172); experiment: Inhibition of 11-beta-HSD1-dependent cortisone conversion to cortisol in mouse intact 3T3 L1 cells; format: functional, cell-based
Procedure, shortened: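 3T3-L1 preadipocytes grown to confluence, held 48 h, differentiated 48 h (0.25 mM IBMX, 0.5 µM dexamethasone, 1 µg/mL insulin), then insulin medium 72 h, then insulin-free. Adipocytes incubated 45 min at 37 °C with 200 nM radiolabeled cortisone plus inhibitor at various concentrations. Medium steroids extracted, separated by TLC, scintillation counted.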

[7] = biological target: T5, 11-beta-hydroxysteroid dehydrogenase 1; experiment: Inhibition of 11-beta-HSD1-dependent cortisone conversion to cortisol in mouse intact C2C12 cells; format: functional, cell-based
Procedure, shortened: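 Differentiation: confluent C2C12 myoblasts kept 7 days in DMEM with 2% horse serum to form myotubes. Day-7 myotubes incubated 1 h at 37 °C with 200 nM radiolabeled cortisone and varying inhibitor (formation linear over 15–60 min). Steroids extracted from medium with ethyl acetate, separated by TLC, conversion by scintillation counting.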

Glucocorticoid receptor = biological target: T6, Glucocorticoid receptor (Homo sapiens, UniProt P04150); experiment: Inhibition of GR-mediated transactivation of galactosidase reporter gene in HEK293 cells in absence of 11betaHSD1; format: functional, cell-based
T6 sequence (P04150 whole entry): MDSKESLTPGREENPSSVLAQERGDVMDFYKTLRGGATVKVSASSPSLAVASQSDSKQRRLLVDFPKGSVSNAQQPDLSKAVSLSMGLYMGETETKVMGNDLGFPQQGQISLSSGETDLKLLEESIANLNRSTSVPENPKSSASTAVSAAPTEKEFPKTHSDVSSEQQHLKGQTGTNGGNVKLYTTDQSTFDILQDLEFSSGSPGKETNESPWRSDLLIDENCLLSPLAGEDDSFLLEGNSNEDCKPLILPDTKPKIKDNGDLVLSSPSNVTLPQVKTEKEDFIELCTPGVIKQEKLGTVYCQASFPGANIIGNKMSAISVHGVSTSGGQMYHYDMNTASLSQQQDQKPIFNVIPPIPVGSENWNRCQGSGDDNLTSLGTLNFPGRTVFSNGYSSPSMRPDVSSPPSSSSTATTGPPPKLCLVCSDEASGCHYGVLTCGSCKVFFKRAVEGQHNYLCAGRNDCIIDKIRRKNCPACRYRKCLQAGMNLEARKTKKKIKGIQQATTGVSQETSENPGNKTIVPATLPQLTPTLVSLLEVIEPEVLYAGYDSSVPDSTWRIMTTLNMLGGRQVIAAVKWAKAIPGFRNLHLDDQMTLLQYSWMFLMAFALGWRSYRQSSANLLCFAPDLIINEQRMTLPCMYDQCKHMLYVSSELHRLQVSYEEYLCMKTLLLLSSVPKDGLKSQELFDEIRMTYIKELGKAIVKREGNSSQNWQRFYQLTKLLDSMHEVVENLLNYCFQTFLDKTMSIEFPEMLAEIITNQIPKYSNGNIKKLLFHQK
Procedure, shortened: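 HEK-293 cells transfected with pMMTV-LacZ, pCMV-LUC and GR plus empty pcDNA3 (no 11β-HSD1/H6PDH). After 6 h, washed into steroid-free medium, then 24 h with 100 nM cortisol and graded inhibitor. β-Galactosidase normalized to luciferase, as % of steroid-only control. Four independent experiments, means ± SD.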

[8] = biological target: T7, Mineralocorticoid receptor (Homo sapiens, UniProt P08235); experiment: Antagonist activity against MR; format: functional
T7 sequence (P08235 whole entry): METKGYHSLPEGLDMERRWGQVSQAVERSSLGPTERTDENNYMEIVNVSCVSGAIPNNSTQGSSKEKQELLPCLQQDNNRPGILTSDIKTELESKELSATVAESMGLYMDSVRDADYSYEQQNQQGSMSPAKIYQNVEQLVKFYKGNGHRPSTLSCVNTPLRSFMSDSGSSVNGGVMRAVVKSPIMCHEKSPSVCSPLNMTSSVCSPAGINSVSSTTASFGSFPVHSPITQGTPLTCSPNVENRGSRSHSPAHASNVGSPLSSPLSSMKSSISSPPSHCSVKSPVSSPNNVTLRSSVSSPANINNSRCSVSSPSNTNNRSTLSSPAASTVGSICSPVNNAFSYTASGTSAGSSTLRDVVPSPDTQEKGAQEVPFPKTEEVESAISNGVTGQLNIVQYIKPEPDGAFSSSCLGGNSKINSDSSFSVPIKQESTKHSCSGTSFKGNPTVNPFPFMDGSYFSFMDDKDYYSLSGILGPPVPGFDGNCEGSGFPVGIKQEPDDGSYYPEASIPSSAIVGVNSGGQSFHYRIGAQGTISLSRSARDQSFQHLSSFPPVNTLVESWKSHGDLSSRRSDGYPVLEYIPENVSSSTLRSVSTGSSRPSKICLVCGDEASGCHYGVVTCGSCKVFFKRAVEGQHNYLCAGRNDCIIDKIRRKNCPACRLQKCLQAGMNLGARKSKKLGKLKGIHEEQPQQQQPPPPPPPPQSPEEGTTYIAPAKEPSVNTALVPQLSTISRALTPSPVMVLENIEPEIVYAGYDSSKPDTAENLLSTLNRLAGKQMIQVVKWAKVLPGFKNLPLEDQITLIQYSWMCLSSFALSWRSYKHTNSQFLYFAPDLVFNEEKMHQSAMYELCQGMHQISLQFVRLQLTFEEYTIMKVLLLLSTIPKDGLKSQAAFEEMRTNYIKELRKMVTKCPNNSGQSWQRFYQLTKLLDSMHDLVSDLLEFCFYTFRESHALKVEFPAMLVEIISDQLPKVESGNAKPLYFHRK
Procedure, shortened: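 HEK-293 cells on poly-L-lysine-coated wells, transfected with pMMTV-LacZ reporter, pCMV-LUC control and MR expression vector plus empty pcDNA3. […] Four independent experiments, means ± SD.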

[9] = biological target: Mineralocorticoid receptor (Homo sapiens) (UniProt P08235); experiment: Inhibition of MR-mediated transactivation of galactosidase reporter gene in HEK293 cells

T5 sequence (P50172 whole entry): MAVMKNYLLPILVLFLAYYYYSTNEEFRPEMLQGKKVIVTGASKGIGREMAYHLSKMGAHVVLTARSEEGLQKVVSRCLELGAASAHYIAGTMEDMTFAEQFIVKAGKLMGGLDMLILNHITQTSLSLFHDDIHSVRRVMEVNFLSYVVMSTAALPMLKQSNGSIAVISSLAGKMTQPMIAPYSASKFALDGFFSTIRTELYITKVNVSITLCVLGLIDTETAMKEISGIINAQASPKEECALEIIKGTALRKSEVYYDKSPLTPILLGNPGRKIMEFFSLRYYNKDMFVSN

| SMILES | Activity [1] | Activity (HEK293) | IC50 [2] | IC50 [3] | IC50 [4] | IC50 [5] | IC50 [6] | IC50 [7] | IC50 (Glucocorticoid receptor) | IC50 [8] | Activity [9] |
| --- | --- | --- | --- | --- | --- | --- | --- | --- | --- | --- | --- |
| CC(=O)O[C@H]1CC[C@]2(C)[C@H]3C(=O)C=C4[C@@H]5C[C@@](C)(C(=O)O)CC[C@]5(C)CC[C@@]4(C)[C@]3(C)CC[C@H]2C1(C)C [ACETOXOLONE] | > 70% | Not toxic | 18.8 µM | 3.78 µM | – | – | – | – | – | – | – |
| CC1(C)[C@@H](N)CC[C@]2(C)[C@H]3C(=O)C=C4[C@@H]5C[C@@](C)(C(=O)O)CC[C@]5(C)CC[C@@]4(C)[C@]3(C)CC[C@@H]12 | > 70% | Not toxic | > 30 µM | – | 6.04 µM | 1.02 µM | – | – | – | – | – |
| COc1ccc(CCNC(=O)C23CCC(C)(C(=O)C2=O)C3(C)C)cc1OC (centres undefined) | > 70% | Not toxic | 20.2 µM | – | – | 5.21 µM | 3.9 µM | 4.17 µM | – | – | – |
| COC(=O)[C@@]1(C)CC[C@]2(C)CC[C@]3(C)C(=CC(=O)[C@@H]4[C@@]5(C)CC[C@H](Oc6ccccc6C(=O)O)C(C)(C)[C@@H]5CC[C@]43C)[C@@H]2C1 | > 70% | Not toxic | – | 10.3 µM | 48 µM | 3.84 µM | – | – | – | – | – |
| C[C@H]1C[C@@]2(C)CC[C@](C)(C(=O)N[C@H](Cc3ccccc3)C(=O)O)C[C@@]2(C)C2=CC(=O)[C@@H]3[C@@]4(C)CC[C@H](O)C(C)(C)[C@@H]4CC[C@@]3(C)[C@@]21C | > 70% | Not toxic | > 30 µM | 23.6 µM | – | – | – | – | – | – | – |
| CC(=O)OC1CC[C@]2(C)C3=C(C(=O)C[C@H]2C1(C)C)[C@]1(C)CCC(C(C)CCC(=O)O)[C@@]1(C)CC3=O (some centres undefined) | > 70% | Not toxic | – | – | – | – | – | – | 11.8 µM | 21 µM | – |
| C[C@]12CCC(=O)C=C1CC[C@@H]1[C@@H]2C(=O)C[C@@]2(C)[C@H]1CC[C@]2(O)C(=O)CO | – | – | – | – | – | – | – | – | – | – | inactive |
